PREPL inhibitor – human PREPL enzyme inhibition | Q4J6C6 | recombinant PREPL, fluorescence polarization activity-based probe | inhibition, % at 5.96 µM | actives 0.68% (n = 320,000); in the data active means inhibition above about 43%
Target sequence (Q4J6C6 whole entry, looked up): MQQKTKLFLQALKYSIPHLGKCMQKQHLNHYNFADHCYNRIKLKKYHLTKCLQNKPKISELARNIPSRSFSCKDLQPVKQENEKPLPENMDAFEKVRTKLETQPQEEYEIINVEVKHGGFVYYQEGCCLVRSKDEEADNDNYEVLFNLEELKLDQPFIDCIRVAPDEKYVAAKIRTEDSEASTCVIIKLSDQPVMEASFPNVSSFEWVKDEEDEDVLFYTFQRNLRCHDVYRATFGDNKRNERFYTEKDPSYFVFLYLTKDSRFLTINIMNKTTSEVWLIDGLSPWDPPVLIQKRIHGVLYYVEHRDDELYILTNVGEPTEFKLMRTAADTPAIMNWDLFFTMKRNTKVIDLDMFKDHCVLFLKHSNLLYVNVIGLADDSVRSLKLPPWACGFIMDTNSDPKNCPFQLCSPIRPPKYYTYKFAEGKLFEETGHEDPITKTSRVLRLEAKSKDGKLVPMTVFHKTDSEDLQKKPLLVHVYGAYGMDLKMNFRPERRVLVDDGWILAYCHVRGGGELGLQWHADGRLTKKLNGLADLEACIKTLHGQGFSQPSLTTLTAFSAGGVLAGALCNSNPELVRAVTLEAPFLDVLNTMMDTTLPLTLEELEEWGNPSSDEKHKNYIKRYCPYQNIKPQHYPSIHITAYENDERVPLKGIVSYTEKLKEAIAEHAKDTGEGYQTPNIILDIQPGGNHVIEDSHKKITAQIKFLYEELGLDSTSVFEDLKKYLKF
CSC inhib – blocks cancer stem cells; cancer stem cell-like cells viability, luminescence; inhibition, % at 7.5 µM; actives 1.1% (n = 300,000); in the data active means inhibition above about 75%; tested in HMLE shEcad cells
CHOP inhibitor – blocks CHOP induction under ER stress. CHO-K1 CHOP-promoter luciferase, tunicamycin-induced, 15-18 h. inhibition, % at 10 µM. actives 3.8% (n = 220,000);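 active means compounds that reduced the stress-induced luciferase reporter signal by more than about 70% of percent inhibition, limit read from the data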
Beta cell apopt – blocks beta cell apoptosis; INS-1E cytokine-induced death, ATP luminescence, 48 h; percent of positive-control rescue, neutral wells zero; protection from apoptosis, % (concentration not given with the values); actives 0.8% (n = 300,000); AID 435005;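 active means Every replicate reaches about 75%, or at least half do and their mean reaches it too, limit read from the data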;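 further: higher means more ATP so stronger rescue from cytokine killing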
T cruzi inh – T. cruzi replication inhibition; T. cruzi beta-gal in NIH3T3, luminescence, 90 h; inhibition, % (no concentration beside the values); actives 1.4% (n = 300,000); AID 1885;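 active means mean inhibition across valid replicates above about 55%, limit read from the data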;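 further: signal also drops with host cell toxicity which is not excluded here; higher percent means less beta-gal luminescence so fewer parasites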
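Test system: β-gal T. cruzi (Tulahuen C4) inside NIH/3T3 cells / Quantity: 5,000 cells/well / Measured by: luminescence from GalScreen with 0.05% NP40, read after 60 min / Medium: DMEM plus 2% FBS / Measure: parasite load inhibition, % / Reagent: Tulahuen C4 trypomastigotes, 5000/well / Schedule: co-culture of at least 90 h after 3 h attachment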
GRIN3A LBD mod – modulators (binders) of human NR3A ligand-binding domain | actives 2.5% (n = 340,000) | Tm shift relative to glycine control, % at 25 µM | NR3A LBD differential scanning fluorimetry, Tm shift; 0% = protein alone, 100% = glycine-bound protein;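 active means melting temperature shift of at least 10% of the positive control shift, at one fixed dose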
Hits are given with their value. Rows were chosen to be rich in hits. Some 6.7% of all compounds tested hit in one or more screens of this group.

CC1=CC2=NC(=O)/C(=C\c3ccc(-c4cccc(Cl)c4)o3)C(=N)N2O1 was read as PREPL inhibitor inactive, CSC inhib inactive, CHOP inhibitor 107, Beta cell apopt inactive, T cruzi inh inactive and GRIN3A LBD mod 22.
`CCc1cccc(CN2CCC(CNC(=O)Nc3ccc(Cl)cc3)CC2)c1` gave PREPL inhibitor inactive, CSC inhib inactive, CHOP inhibitor inactive, Beta cell apopt inactive, T cruzi inh 57 and GRIN3A LBD mod inactive.
Cc1ccc(S(=O)(=O)N2CCCCC2)cc1NC(=O)Cn1ncc(Cl)c(Cl)c1=O was read as PREPL inhibitor inactive, CSC inhib 90.5, Beta cell apopt inactive and GRIN3A LBD mod inactive.
For CN(CC(=O)Nc1ccccc1Br)C(=O)Cn1[nH]c(=O)c2ccccc2c1=O the results were PREPL inhibitor inactive, CSC inhib inactive, Beta cell apopt inactive and GRIN3A LBD mod inactive.
For CCOc1ccccc1C(C(=O)NC1CCCCC1)N(C(=O)c1csnn1)C1CC1 (centres undefined) the results were PREPL inhibitor inactive, CSC inhib inactive, Beta cell apopt inactive, T cruzi inh inactive and GRIN3A LBD mod inactive.
CC(=O)Nc1ccc(NC(=O)Nc2cc(C)cc(C)c2)cc1 was read as PREPL inhibitor inactive, CSC inhib inactive, CHOP inhibitor inactive, Beta cell apopt inactive, T cruzi inh inactive and GRIN3A LBD mod 29.
`O=C(NCCCc1ccccc1)c1cccc(NC(=O)C2CCCCC2)c1` gave GRIN3A LBD mod inactive.
`CN(C)CCCN(C(=O)c1ccc(S(=O)(=O)N2CCc3ccccc32)cc1)c1nc2ccc(Cl)cc2s1` gave PREPL inhibitor inactive, CSC inhib inactive, Beta cell apopt inactive, T cruzi inh inactive and GRIN3A LBD mod inactive.
For COc1cc(C)c(N)cc1C(C)C the results were PREPL inhibitor inactive, CSC inhib inactive, CHOP inhibitor inactive, Beta cell apopt inactive, T cruzi inh 67 and GRIN3A LBD mod inactive.
`Oc1ccc2ccccc2c1/C=N/c1nc2c(s1)CCCC2` gave PREPL inhibitor inactive, CSC inhib inactive, CHOP inhibitor inactive, Beta cell apopt inactive, T cruzi inh inactive and GRIN3A LBD mod inactive.
Screening S=C1Cc2ccccc2N1 returned CHOP inhibitor 107, T cruzi inh 60 and GRIN3A LBD mod inactive.
CCOc1ccc(S(=O)(=O)n2cc(-c3ccc(F)cc3)c(N)n2)cc1 was read as PREPL inhibitor inactive, CSC inhib inactive, CHOP inhibitor 95, Beta cell apopt inactive, T cruzi inh inactive and GRIN3A LBD mod inactive.
Screening O=C(Nc1cccc(Cl)c1Cl)C1CCCO1 (centres undefined) returned PREPL inhibitor inactive, CSC inhib inactive, Beta cell apopt inactive, T cruzi inh inactive and GRIN3A LBD mod inactive.
Screening COc1ccc(CNC(=O)c2csc(Cc3ccc(Cl)cc3)n2)cc1 returned PREPL inhibitor inactive, CSC inhib inactive, CHOP inhibitor 72, Beta cell apopt inactive, T cruzi inh inactive and GRIN3A LBD mod inactive.
Screening COc1cc(NC(=O)c2sc3ncn(CC(=O)N4CCCCC4)c(=O)c3c2C)cc(OC)c1OC returned PREPL inhibitor inactive, CSC inhib inactive, Beta cell apopt inactive, T cruzi inh inactive and GRIN3A LBD mod inactive.
Screening CC1CCN(C(=O)CN2C(=O)C(=O)N(C)C2=O)c2ccccc2S1 (centres undefined) returned PREPL inhibitor inactive, Beta cell apopt inactive and GRIN3A LBD mod inactive.
`COc1ccccc1CN1C[C@@H]2C[C@@H](c3ccc(C)c(C)c3)N3CCC[C@@]23C1=O` gave PREPL inhibitor inactive, CSC inhib inactive, CHOP inhibitor inactive, Beta cell apopt inactive, T cruzi inh 68 and GRIN3A LBD mod inactive.
O=C(N/N=C/c1cccc2ccccc12)c1cc2ccccc2o1 was read as T cruzi inh inactive and GRIN3A LBD mod 18.
Screening O=C(c1ccc2ccccc2c1)N1CCN(c2ccc(C(F)(F)F)cn2)CC1 returned PREPL inhibitor inactive, CSC inhib inactive, CHOP inhibitor 89, Beta cell apopt inactive, T cruzi inh inactive and GRIN3A LBD mod inactive.
